Measurements taken from publication PMC6488424 (European journal of medicinal chemistry, 2019).

How the values were obtained:
[1] = tested on: CXCR4-positive MDA-MB-231 human breast cancer cells; assay: Matrigel invasion assay induced by CXCR4/CXCL12-mediated interaction; assay type: cell-based; conditions: MDA-MB-231, 22 h, read-out: Inhibition of cell invasion
Procedure, shortened: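 MDA-MB-231 cells were pre-mixed with test compound (100 nM) and seeded in the upper well of a Matrigel-coated chamber in serum-free medium. The lower well held CXCL12α (200 ng/mL) as chemoattractant. After 22 h in a humidified incubator, non-invading cells were swabbed off, and invading cells on the filter underside were methanol-fixed and H&E-stained. Percent invasion came from counts of stained cells.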

[2] = Carrageenan-induced paw inflammation suppression test; assay type: in vivo; conditions: mouse paw after treatment with IIIm
[3] = tested on: MDA-MB-231; assay: Cytotoxicity, cell viability; assay type: cell-based, human; conditions: concentrations as high as 100 μM, 24 h treatment
Procedure, shortened: (§1)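 Cells were seeded at 3000 cells/well and held 24 h at 37 °C in a CO2 incubator. They were then exposed to the test compound for 24 h at 37 °C. MTT-type tetrazolium reagent (CellTiter 96AQ) was added for a further 2 h, and absorbance was read at 490 nm.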

[4] = tested on: SKBR3; assay: Cytotoxicity, cell viability; assay type: cell-based, human; conditions: concentrations as high as 100 μM, 24 h treatment
Procedure, shortened: as §1

[5] = tested on: MCF-10A; assay: Cytotoxicity, cell viability; assay type: cell-based, human; conditions: concentrations as high as 100 μM, 24 h treatment
Procedure, shortened: as §1

[6] = target: CXCR4 (Homo sapiens, UniProt P61073); assay type: binding; conditions: fold loss of affinity vs RB-108
CXCR4, sequence (P61073 whole entry): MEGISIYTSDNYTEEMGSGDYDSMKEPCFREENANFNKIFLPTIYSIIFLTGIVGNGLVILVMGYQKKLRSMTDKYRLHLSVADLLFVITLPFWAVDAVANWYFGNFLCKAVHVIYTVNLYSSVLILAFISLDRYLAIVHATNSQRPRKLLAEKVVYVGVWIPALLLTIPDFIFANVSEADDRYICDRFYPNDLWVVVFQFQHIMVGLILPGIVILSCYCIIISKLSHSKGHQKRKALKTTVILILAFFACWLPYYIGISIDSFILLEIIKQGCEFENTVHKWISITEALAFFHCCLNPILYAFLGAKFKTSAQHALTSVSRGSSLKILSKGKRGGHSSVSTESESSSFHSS

SMILES: c1cc(CN2CCCNCCNCCCNCC2)ccc1CN1CCCNCCNCCCNCC1 [AMD3100]
- inhibition at 0.1 µM [1]: 55%

SMILES: O=C(NCc1ccc(CNS(=O)(=O)c2ccc3c(c2)CCO3)cc1)c1ccc(F)cc1 [IIIm, 4-Fluoro-N-(4-(((2,3-dihydrobenzofuran)-5-sulfonamido)methyl)benzyl)benzamide]
- Number of inflammatory cells accumulated in the paw tissue (histological analysis, H&E) [2]: markedly decreased
- Inhibition of proliferation (cytotoxicity) [3]: did not inhibit the proliferation
- Inhibition of proliferation (cytotoxicity) [4]: did not inhibit the proliferation
- Inhibition of proliferation (cytotoxicity) [5]: did not inhibit the proliferation

SMILES: Cc1ccc(S(=O)(=O)NCc2ccc(CNC(=O)c3ccc(F)cn3)cc2)cc1 [Ia, 5-Fluoro-N-(4-(((4-methylphenyl)sulfonamido)methyl)benzyl)picolinamide]
- EC reduced compared with RB-108 [6]: more than 1000 fold

SMILES: Cc1ccc(S(=O)(=O)NCc2ccc(CNC(=O)c3ccc(F)nc3)cc2)cc1 [Ib, 6-Fluoro-N-(4-(((4-methylphenyl)sulfonamido)methyl)benzyl)nicotinamide]
- EC reduced compared with RB-108 [6]: more than 1000 fold
